Experimental data from ChEMBL document CHEMBL3632617, “Chrysin-benzothiazole conjugates as antioxidant and anticancer agents” (Bioorg Med Chem Lett, 2015).
In brackets after ≈: the same amount, converted by molar mass.

Legend:
[1] = Antioxidant activity assessed as DPPH radical scavenging activity after 25 mins by UV-Visible spectrophotometric analysis; type: physicochemical
In short: (§1)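 Radical scavenging by DPPH (Brand–Williams method) and by ABTS radical-cation decolorization via single electron transfer. Ascorbic acid served as the reference. IC50 is the concentration that inhibits 50% of the radicals. Results are the average of triplicate analyses.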

[2] = Antioxidant activity assessed as ABTS radical scavenging activity after 10 mins by UV-Visible spectrophotometric analysis; type: physicochemical; in short: as §1
[3] = system: MDCK; test: Cytotoxicity against MDCK cells after 48 hrs by SRB assay; type: cell-based; conditions: Canis lupus familiaris
In short: (§2)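 Cell lines (HeLa, CaSki, SK-OV-3, MDCK) were obtained from ATCC. The colorimetric end point used the protein-binding dye sulforhodamine B.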

[4] = Cytotoxicity against human CaSki cells after 48 hrs by SRB assay; type: functional, cell-based; conditions: Ca-Ski; in short: as §2
[5] = system: HeLa; test: Cytotoxicity against human HeLa cells after 48 hrs by SRB assay; type: functional, cell-based; in short: as §2
[6] = system: SK-OV-3; test: Cytotoxicity against human SKOV3 cells after 48 hrs by SRB assay; type: functional, cell-based; conditions: SK-OV-3, 48 h; in short: as §2
[7] = system: HeLa; test: Cytotoxicity against human HeLa cells; type: functional, cell-based

`Cc1ccc2nc(NCCCCOc3cc(O)c4c(=O)cc(-c5ccccc5)oc4c3)sc2c1` showed an IC50 [1] of 28.13 mg/L (≈ 59.5 µM), an IC50 [2] of 8.785 mg/L (≈ 18.6 µM) and a CC50 [3] of 294 mg/L (≈ 621 µM). For the same compound, the IC50 [4] was 15.5 mg/L (≈ 32.9 µM), the IC50 [5] was 6.56 mg/L (≈ 13.9 µM) and the IC50 [6] was 48.4 mg/L (≈ 102 µM).

Compound `O=c1cc(-c2ccccc2)oc2cc(OCCCCNc3nc4ccc(I)cc4s3)cc(O)c12` has an IC50 [1] of 25.44 mg/L (≈ 43.5 µM), an IC50 [2] of 9.836 mg/L (≈ 16.8 µM) and a CC50 [3] of 298 mg/L (≈ 510 µM). It also gave an IC50 [4] of 13.2 mg/L (≈ 22.5 µM), an IC50 [5] of 8.12 mg/L (≈ 13.9 µM) and an IC50 [6] of 56.4 mg/L (≈ 96.6 µM).

In the case of `O=c1cc(-c2ccccc2)oc2cc(O)cc(O)c12` [CHRYSIN], the IC50 [7] is reported as 10.9 mg/L (≈ 43 µM).

Compound `O=c1cc(-c2ccccc2)oc2cc(OCCCCNc3nc4ccc(Cl)cc4s3)cc(O)c12` has an IC50 [1] of 13.16 mg/L (≈ 26.7 µM), an IC50 [2] of 4.156 mg/L (≈ 8.43 µM) and a CC50 [3] of 338 mg/L (≈ 685 µM). The IC50 [4] was 12.4 mg/L (≈ 25.2 µM), the IC50 [5] was 5.95 mg/L (≈ 12.1 µM) and the IC50 [6] was 39.2 mg/L (≈ 79.6 µM).

In the case of `O=c1cc(-c2ccccc2)oc2cc(OCCCCNc3nc4ccc(F)cc4s3)cc(O)c12`, the IC50 [1] is reported as 14.74 mg/L (≈ 30.9 µM), the IC50 [2] is reported as 5.246 mg/L (≈ 11 µM) and the CC50 [3] is reported as 324 mg/L (≈ 680 µM). It also gave an IC50 [4] of 13.4 mg/L (≈ 28 µM), an IC50 [5] of 5.03 mg/L (≈ 10.6 µM) and an IC50 [6] of 33.7 mg/L (≈ 70.8 µM).

Work on `O=c1cc(-c2ccccc2)oc2cc(OCCCCNc3nc4ccccc4s3)cc(O)c12` yielded an IC50 [1] of 26.45 mg/L (≈ 57.7 µM), an IC50 [2] of 8.567 mg/L (≈ 18.7 µM) and a CC50 [3] of 348 mg/L (≈ 758 µM). The IC50 [4] was 14.6 mg/L (≈ 31.9 µM), the IC50 [5] was 4.75 mg/L (≈ 10.4 µM) and the IC50 [6] was 48.5 mg/L (≈ 106 µM).

Compound `O=c1cc(-c2ccccc2)oc2cc(OCCCCNc3nc4c(F)cc(F)cc4s3)cc(O)c12` has an IC50 [1] of 15.12 mg/L (≈ 30.6 µM), an IC50 [2] of 5.764 mg/L (≈ 11.7 µM) and a CC50 [3] of 307 mg/L (≈ 621 µM). It also gave an IC50 [4] of 10.8 mg/L (≈ 21.9 µM), an IC50 [5] of 5.56 mg/L (≈ 11.2 µM) and an IC50 [6] of 36.8 mg/L (≈ 74.5 µM).

In the case of `O=c1cc(-c2ccccc2)oc2cc(OCCCCNc3nc4ccc([N+](=O)[O-])cc4s3)cc(O)c12`, the IC50 [1] is reported as 30.25 mg/L (≈ 60.1 µM), the IC50 [2] is reported as 8.135 mg/L (≈ 16.2 µM) and the CC50 [3] is reported as 310 mg/L (≈ 615 µM). For the same compound, the IC50 [4] was 13.2 mg/L (≈ 26.3 µM), the IC50 [5] was 6.44 mg/L (≈ 12.8 µM) and the IC50 [6] was 41.4 mg/L (≈ 82.3 µM).

For `COc1ccc2nc(NCCCCOc3cc(O)c4c(=O)cc(-c5ccccc5)oc4c3)sc2c1`, the IC50 [1] was 23.87 mg/L (≈ 48.9 µM), the IC50 [2] was 7.356 mg/L (≈ 15.1 µM) and the CC50 [3] was 285 mg/L (≈ 583 µM). It also gave an IC50 [4] of 16.1 mg/L (≈ 33 µM), an IC50 [5] of 6.15 mg/L (≈ 12.6 µM) and an IC50 [6] of 38.1 mg/L (≈ 78.1 µM).

Compound `CC(=O)c1ccc2nc(NCCCCOc3cc(O)c4c(=O)cc(-c5ccccc5)oc4c3)sc2c1` has an IC50 [1] of 30.72 mg/L (≈ 61.4 µM), an IC50 [2] of 7.026 mg/L (≈ 14 µM) and a CC50 [3] of 311 mg/L (≈ 621 µM). It also gave an IC50 [4] of 14.5 mg/L (≈ 29 µM), an IC50 [5] of 7.78 mg/L (≈ 15.6 µM) and an IC50 [6] of 34.3 mg/L (≈ 68.4 µM).

Work on `N#Cc1ccc2nc(NCCCCOc3cc(O)c4c(=O)cc(-c5ccccc5)oc4c3)sc2c1` yielded an IC50 [1] of 15.56 mg/L (≈ 32.2 µM), an IC50 [2] of 6.543 mg/L (≈ 13.5 µM) and a CC50 [3] of 312 mg/L (≈ 646 µM). For the same compound, the IC50 [4] was 18.8 mg/L (≈ 39 µM), the IC50 [5] was 8.53 mg/L (≈ 17.6 µM) and the IC50 [6] was 43.7 mg/L (≈ 90.4 µM).

Work on `CCC(=O)c1ccc2nc(NCCCCOc3cc(O)c4c(=O)cc(-c5ccccc5)oc4c3)sc2c1` yielded an IC50 [1] of 32.23 mg/L (≈ 62.6 µM), an IC50 [2] of 7.157 mg/L (≈ 13.9 µM) and a CC50 [3] of 296 mg/L (≈ 574 µM). It also gave an IC50 [4] of 17.8 mg/L (≈ 34.7 µM), an IC50 [5] of 6.26 mg/L (≈ 12.2 µM) and an IC50 [6] of 35.6 mg/L (≈ 69.3 µM).

With `O=C1O[C@H]([C@@H](O)CO)C(O)=C1O` [ASCORBIC ACID] the IC50 [1] was 12.72 mg/L (≈ 72.2 µM) and the IC50 [2] was 5.0925 mg/L (≈ 28.9 µM).

For `CCCC(=O)c1ccc2nc(NCCCCOc3cc(O)c4c(=O)cc(-c5ccccc5)oc4c3)sc2c1`, the IC50 [1] was 38.98 mg/L (≈ 73.7 µM), the IC50 [2] was 8.535 mg/L (≈ 16.1 µM) and the CC50 [3] was 278 mg/L (≈ 525 µM). For the same compound, the IC50 [4] was 17.8 mg/L (≈ 33.6 µM), the IC50 [5] was 7.17 mg/L (≈ 13.6 µM) and the IC50 [6] was 41.6 mg/L (≈ 78.7 µM).

With `O=c1cc(-c2ccccc2)oc2cc(OCCCCNc3nc4ccc(C(F)(F)F)cc4s3)cc(O)c12` the IC50 [1] was 16.27 mg/L (≈ 30.9 µM), the IC50 [2] was 4.953 mg/L (≈ 9.41 µM) and the CC50 [3] was 278 mg/L (≈ 529 µM). It also gave an IC50 [4] of 11.2 mg/L (≈ 21.3 µM), an IC50 [5] of 7.84 mg/L (≈ 14.9 µM) and an IC50 [6] of 37.2 mg/L (≈ 70.6 µM).

In the case of `O=c1cc(-c2ccccc2)oc2cc(OCCCCNc3nc4ccc(Br)cc4s3)cc(O)c12`, the IC50 [1] is reported as 16.09 mg/L (≈ 29.9 µM), the IC50 [2] is reported as 6.565 mg/L (≈ 12.2 µM) and the CC50 [3] is reported as 289 mg/L (≈ 538 µM). For the same compound, the IC50 [4] was 12.4 mg/L (≈ 23.1 µM), the IC50 [5] was 6.56 mg/L (≈ 12.2 µM) and the IC50 [6] was 35.1 mg/L (≈ 65.3 µM).

Compound `O=c1cc(-c2ccccc2)oc2cc(OCCCCNNc3nc4ccccc4s3)cc(O)c12` has an IC50 [1] of 24.34 mg/L (≈ 51.4 µM), an IC50 [2] of 8.734 mg/L (≈ 18.4 µM) and a CC50 [3] of 316 mg/L (≈ 668 µM). For the same compound, the IC50 [4] was 14.6 mg/L (≈ 30.9 µM), the IC50 [5] was 4.64 mg/L (≈ 9.79 µM) and the IC50 [6] was 51.7 mg/L (≈ 109 µM).

For `CCOc1ccc2nc(NCCCCOc3cc(O)c4c(=O)cc(-c5ccccc5)oc4c3)sc2c1`, the IC50 [1] was 24.41 mg/L (≈ 48.6 µM), the IC50 [2] was 8.853 mg/L (≈ 17.6 µM) and the CC50 [3] was 306 mg/L (≈ 610 µM). It also gave an IC50 [4] of 15.1 mg/L (≈ 29.9 µM), an IC50 [5] of 5.25 mg/L (≈ 10.4 µM) and an IC50 [6] of 35.3 mg/L (≈ 70.3 µM).

`O=C(O)c1ccc2nc(NCCCCOc3cc(O)c4c(=O)cc(-c5ccccc5)oc4c3)sc2c1` gave an IC50 [1] of 21.66 mg/L (≈ 43.1 µM), an IC50 [2] of 6.742 mg/L (≈ 13.4 µM) and a CC50 [3] of 324 mg/L (≈ 645 µM). It also gave an IC50 [4] of 12.1 mg/L (≈ 24 µM), an IC50 [5] of 8.42 mg/L (≈ 16.8 µM) and an IC50 [6] of 43.3 mg/L (≈ 86.3 µM).

Compound `CC(=O)Nc1ccc2nc(NCCCCOc3cc(O)c4c(=O)cc(-c5ccccc5)oc4c3)sc2c1` has an IC50 [1] of 29.16 mg/L (≈ 56.6 µM), an IC50 [2] of 8.355 mg/L (≈ 16.2 µM) and a CC50 [3] of 291 mg/L (≈ 565 µM). It also gave an IC50 [4] of 11.4 mg/L (≈ 22 µM), an IC50 [5] of 6.91 mg/L (≈ 13.4 µM) and an IC50 [6] of 51.3 mg/L (≈ 99.4 µM).
